{"source": "ChEMBL document CHEMBL2034883", "about": "“Asperjinone, a nor-neolignan, and terrein, a suppressor of ABCG2-expressing breast cancer cells, from thermophilic Aspergillus terreus” (J Nat Prod, 2012)", "key": {"MCF7 [1]": {"system": "MCF7", "assay": "Cytotoxicity against human MCF7 cells at 100 uM after 96 hrs by MTT assay", "assay_type": "functional, cell-based"}, "MCF7 [2]": {"system": "MCF7", "assay": "Cytotoxicity against human MCF7 cells assessed as suppression of SP-positive cells at 1 nM after 90 mins by Hoechst staining-based FACS analysis (reference value: 2.71%)", "assay_type": "functional", "how_it_was_run": "(§1)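 Side-population assay. MCF-7 cells (1 × 10^6) trypsinized, washed three times in PBS and resuspended in HBSS with 2% FBS and 10 mM HEPES. Incubated with Hoechst 33342 (5 μg/mL) at 37 °C for 90 min with or without compound (1 or 10 nM). FTC (10 μM) used as control. SP fraction gated by flow cytometry. At least three independent experiments.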"}, "MCF7 [3]": {"system": "MCF7", "assay": "Induction of apoptosis in human MCF7 cells assessed as necrotic cells at 10 nM after 96 hrs by annexinV/propidium iodide staining-based flow cytometric analysis (reference value: 2.89 %)", "assay_type": "functional"}, "MCF7 [4]": {"system": "MCF7", "assay": "Induction of apoptosis in human MCF7 cells assessed as viable cells at 10 nM after 96 hrs by annexinV/propidium iodide staining-based flow cytometric analysis (reference value: 89 %)", "assay_type": "functional", "conditions": "MCF7, 96 h, read-out: Activity"}, "MCF7 [5]": {"system": "MCF7", "assay": "Induction of apoptosis in human MCF7 cells assessed as late apoptotic cells at 10 nM after 96 hrs by annexinV/propidium iodide staining-based flow cytometric analysis (reference value: 5.02 %)", "assay_type": "functional"}, "MCF7 [6]": {"system": "MCF7", "assay": "Cytotoxicity against ABCG2-positive human MCF7 cells after 96 hrs by Western blot analysis", "assay_type": "functional, cell-based", "conditions": "in the assay text read “FACS analysis” for “Western blot analysis”", "how_it_was_run": "(§2)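 ABCG2+ subpopulation counted by flow cytometry. MCF-7 cells (2.0 × 10^4) treated 96 h, trypsinized, washed in PBS and resuspended in HBSS with 2% FBS and 10 mM HEPES (10^6/100 μL). Labelled with anti-ABCG2 (5D3) for 30 min, then PE anti-mouse IgG for 15 min. PI (2 μg/mL) added to exclude dead cells. Total ABCG2+ cell number reported as mean ± SD of at least three independent experiments.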"}, "MCF7 [7]": {"system": "MCF7", "assay": "Cytotoxicity against human MCF7 cells assessed as suppression of SP-positive cells at 10 nM after 90 mins by Hoechst staining-based FACS analysis (reference value: 2.71%)", "assay_type": "functional", "how_it_was_run": "as §1"}, "MCF7 [8]": {"system": "MCF7", "assay": "Induction of apoptosis in human MCF7 cells assessed as early apoptotic cells at 10 nM after 96 hrs by annexinV/propidium iodide staining-based flow cytometric analysis (reference value: 3.05 %)", "assay_type": "functional"}, "MCF7 [9]": {"system": "MCF7", "assay": "Cytotoxicity against human MCF7 cells assessed as suppression of SP-positive cells at 10 uM after 90 mins by Hoechst staining-based FACS analysis (reference value: 2.71%)", "assay_type": "functional"}, "MCF7 [10]": {"system": "MCF7", "assay": "Induction of apoptosis in human MCF7 cells assessed as PARP cleavage at 1 nM after 96 hrs by Western blot analysis", "assay_type": "functional, cell-based", "how_it_was_run": "(§3)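 MCF-7 cells (2.0 × 10^5) exposed to 1 nM for 24, 48, 72 and 96 h; 10 nM paclitaxel as control. Lysed in RIPA (pH 8) with protease and phosphatase inhibitors; 40 μg protein per lane run on 10% SDS-PAGE and transferred to PVDF. Blocked in 5% milk/TBST 1 h; primary antibody overnight at 4 °C. Anti-ABCG2 1:100, anti-PARP and anti-caspase-7 each 1:1000. ECL detection.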"}, "MCF7 [11]": {"system": "MCF7", "assay": "Down regulation of ABCG2 expression in human MCF7 cells at 1 nM after 96 hrs by Western blot analysis", "assay_type": "functional, cell-based", "how_it_was_run": "as §3"}, "MCF7 [12]": {"system": "MCF7", "assay": "Down regulation of ABCG2 expression in human MCF7 cells at 1 nM after 96 hrs by Western blot analysis"}, "MCF7 [13]": {"system": "MCF7", "assay": "Induction of apoptosis in human MCF7 cells assessed as caspase 7 cleavage at 1 nM after 96 hrs by Western blot analysis", "assay_type": "functional, cell-based", "how_it_was_run": "as §3"}, "MCF7 [14]": {"system": "MCF7", "assay": "Induction of apoptosis in human MCF7 cells assessed as early apoptotic cells at 1 nM after 96 hrs by annexinV/propidium iodide staining-based flow cytometric analysis (reference value: 3.05 %)", "assay_type": "functional"}, "MCF7 [15]": {"system": "MCF7", "assay": "Induction of apoptosis in human MCF7 cells assessed as necrotic cells at 1 nM after 96 hrs by annexinV/propidium iodide staining-based flow cytometric analysis (reference value: 2.89 %)", "assay_type": "functional"}, "MCF7 [16]": {"system": "MCF7", "assay": "Cytotoxicity against ABCG2-positive human MCF7 cells at 10 nM after 96 hrs by Western blot analysis", "assay_type": "functional, cell-based", "conditions": "in the assay text read “FACS analysis” for “Western blot analysis”", "how_it_was_run": "as §2"}, "MCF7 [17]": {"system": "MCF7", "assay": "Cytotoxicity against ABCG2-positive human MCF7 cells at 1 nM after 96 hrs by Western blot analysis", "assay_type": "functional, cell-based", "conditions": "in the assay text read “FACS analysis” for “Western blot analysis”", "how_it_was_run": "as §2"}, "MCF7 [18]": {"system": "MCF7", "assay": "Induction of apoptosis in human MCF7 cells assessed as late apoptotic cells at 1 nM after 96 hrs by annexinV/propidium iodide staining-based flow cytometric analysis (reference value: 5.02 %)", "assay_type": "functional"}, "HepG2": {"system": "HepG2", "assay": "Cytotoxicity against human HepG2 cells after 96 hrs by MTT assay", "assay_type": "functional, cell-based", "conditions": "HepG2, 96 h"}, "MCF7 [19]": {"system": "MCF7", "assay": "Induction of apoptosis in human MCF7 cells assessed as viable cells at 1 nM after 96 hrs by annexinV/propidium iodide staining-based flow cytometric analysis (reference value: 89 %)", "assay_type": "functional", "conditions": "MCF7, 96 h, read-out: Activity"}, "MCF7 [20]": {"system": "MCF7", "assay": "Down regulation of Akt expression in human MCF7 cells at 1 nM after 6 hrs by Western blot analysis", "assay_type": "functional, cell-based", "how_it_was_run": "(§4)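 MCF-7 cells (2.0 × 10^5) exposed to 1 nM for 1, 3 and 6 h; 10 μM LY294002 as positive control. RIPA lysates, 40 μg per lane, 10% SDS-PAGE and PVDF transfer. Probed overnight at 4 °C with anti-Akt and anti-phospho-Akt Ser473 (1:1000 each), with β-actin (1:10000) as loading control. ECL detection.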"}, "MCF7 [21]": {"system": "MCF7", "assay": "Growth inhibition of human MCF7 cells at 1 nM after 96 hrs by MTT assay", "assay_type": "functional", "conditions": "MCF7, 96 h, read-out: GI"}, "MCF7 [22]": {"system": "MCF7", "assay": "Inhibition of PI3K-mediated Akt phosphorylation at Ser473 in human MCF7 cells at 1 nM after 6 hrs by Western blot analysis", "assay_type": "cell-based", "how_it_was_run": "as §4"}, "MCF7 [23]": {"system": "MCF7", "assay": "Cytotoxicity against human MCF7 cells after 48 hrs by MTT assay", "conditions": "MCF7, 48 h"}, "PANC-1": {"system": "PANC-1", "assay": "Cytotoxicity against human PANC1 cells after 96 hrs by MTT assay", "assay_type": "functional, cell-based", "conditions": "PANC-1, 96 h"}}, "note": "The source made the active and inactive calls. The rule behind the calls is not given here."}
{"smiles": "COc1cc(O)cc(C(=O)O)c1C(=O)c1c(O)c(Cl)c(C)c(Cl)c1O", "values": [{"measurement": "Activity", "setting": "MCF7 [1]", "result": "inactive"}]}
{"smiles": "COC(=O)[C@@]1(Cc2ccc(O)c(CC=C(C)C)c2)OC(=O)C(O)=C1c1ccc(O)cc1", "values": [{"measurement": "Activity", "setting": "MCF7 [1]", "result": "inactive"}]}
{"smiles": "COC(=O)c1cc(O)cc(OC)c1C(=O)c1c(O)c(Cl)c(C)c(Cl)c1O", "values": [{"measurement": "Activity", "setting": "MCF7 [1]", "result": "inactive"}]}
{"smiles": "COC(=O)c1cc(O)cc(OC)c1Oc1cc(C)cc(O)c1C(=O)O", "values": [{"measurement": "Activity", "setting": "MCF7 [1]", "result": "inactive"}]}
{"smiles": "CC(=O)O[C@H]1C(=O)[C@@]2(C)[C@H]([C@H](OC(=O)c3ccccc3)[C@]3(O)C[C@H](OC(=O)[C@H](O)[C@@H](NC(=O)c4ccccc4)c4ccccc4)C(C)=C1C3(C)C)[C@]1(OC(C)=O)CO[C@@H]1C[C@@H]2O", "note": "[PACLITAXEL]", "values": [{"measurement": "Activity", "setting": "MCF7 [2]", "result": 1.71, "unit": "%"}, {"measurement": "Activity", "setting": "MCF7 [3]", "result": 2.91, "unit": "%"}, {"measurement": "viability at 0.01 µM", "setting": "MCF7 [4]", "result": 72.1, "unit": "%"}, {"measurement": "Activity", "setting": "MCF7 [5]", "result": 9.34, "unit": "%"}, {"measurement": "Activity", "setting": "MCF7 [6]", "result": "Dose-dependent effect"}, {"measurement": "Activity", "setting": "MCF7 [7]", "result": 1.65, "unit": "%"}, {"measurement": "Activity", "setting": "MCF7 [8]", "result": 15.6, "unit": "%"}]}
{"smiles": "COc1cc(O)cc2c1C(=O)c1c(O)cc(C)cc1C2=O", "values": [{"measurement": "Activity", "setting": "MCF7 [1]", "result": "inactive"}]}
{"smiles": "COC(=O)c1cc(O)cc(OC)c1Oc1c(Cl)c(C)c(Cl)c(O)c1C(=O)OC", "values": [{"measurement": "Activity", "setting": "MCF7 [1]", "result": "inactive"}]}
{"smiles": "COc1cc(COC(C)=O)cc2c1C(=O)c1c(O)cc(O)cc1C2=O", "values": [{"measurement": "Activity", "setting": "MCF7 [1]", "result": "inactive"}]}
{"smiles": "COC(=O)[C@]1(Cc2ccc3c(c2)C[C@H](O)C(C)(C)O3)OC(=O)C(O)=C1c1ccc(O)cc1", "values": [{"measurement": "Activity", "setting": "MCF7 [1]", "result": "inactive"}]}
{"smiles": "COc1ccc2c3c([nH]c2c1)[C@H](C=C(C)C)N1C(=O)[C@@H]2CCCN2C(=O)[C@@H]1C3", "note": "[FUMITREMORGIN]", "values": [{"measurement": "Activity", "setting": "MCF7 [9]", "result": 0.81, "unit": "%"}]}
{"smiles": "COC(=O)c1cc(O)cc(OC)c1Oc1c(Cl)c(C)c(Cl)c(O)c1C(=O)O", "values": [{"measurement": "Activity", "setting": "MCF7 [1]", "result": "inactive"}]}
{"smiles": "C/C=C/C1=CC(=O)[C@@H](O)[C@@H]1O", "note": "[TERREIN]", "values": [{"measurement": "Activity", "setting": "MCF7 [10]", "result": "Active"}, {"measurement": "Activity", "setting": "MCF7 [2]", "result": 0.77, "unit": "%"}, {"measurement": "Activity", "setting": "MCF7 [11]", "result": "Active"}, {"measurement": "Activity", "setting": "MCF7 [12]", "result": "Active"}, {"measurement": "Activity", "setting": "MCF7 [3]", "result": 2.48, "unit": "%"}, {"measurement": "Activity", "setting": "MCF7 [13]", "result": "Active"}, {"measurement": "viability at 0.01 µM", "setting": "MCF7 [4]", "result": 65.6, "unit": "%"}, {"measurement": "Activity", "setting": "MCF7 [5]", "result": 7.92, "unit": "%"}, {"measurement": "Activity", "setting": "MCF7 [6]", "result": "Dose-dependent effect"}, {"measurement": "Activity", "setting": "MCF7 [14]", "result": 29.6, "unit": "%"}, {"measurement": "Activity", "setting": "MCF7 [15]", "result": 1.89, "unit": "%"}, {"measurement": "Activity", "setting": "MCF7 [16]", "result": "Active"}, {"measurement": "Activity", "setting": "MCF7 [17]", "result": "Active"}, {"measurement": "Activity", "setting": "MCF7 [18]", "result": 8.89, "unit": "%"}, {"measurement": "IC50", "setting": "HepG2", "result": 66.8, "unit": "nM"}, {"measurement": "viability at 0.001 µM", "setting": "MCF7 [19]", "result": 59.7, "unit": "%"}, {"measurement": "Activity", "setting": "MCF7 [20]", "result": "Active"}, {"measurement": "inhibition of growth at 0.001 µM", "setting": "MCF7 [21]", "result": 70, "unit": "%"}, {"measurement": "Activity", "setting": "MCF7 [7]", "result": 0.89, "unit": "%"}, {"measurement": "inhibition", "setting": "MCF7 [22]", "result": "Active"}, {"measurement": "Activity", "setting": "MCF7 [8]", "result": 24, "unit": "%"}, {"measurement": "IC50", "setting": "MCF7 [23]", "result": 1.1, "unit": "nM"}, {"measurement": "IC50", "setting": "PANC-1", "result": 9800, "unit": "nM"}]}
{"smiles": "COC(=O)[C@]1(Cc2ccc3c(c2)C[C@H](C(C)(C)O)O3)OC(=O)C(O)=C1c1ccc(O)cc1", "values": [{"measurement": "Activity", "setting": "MCF7 [1]", "result": "inactive"}]}
{"smiles": "CC1(C)OC1Cc1cc(CC2=C(c3ccc(O)cc3)C(=O)OC2=O)ccc1O", "note": "(configuration not stated)", "values": [{"measurement": "Activity", "setting": "MCF7 [1]", "result": "inactive"}]}
